Screens from PubChem BioAssay.
SENP8 block-1: SENP8 (human) protease inhibition. Q96LD8. recombinant SENP8, Nedd8 substrate fluorescence. inhibition, % at 20 µM. hit rate 0.64% among 360,000; in the data active means inhibition mostly above about 40%, no sharp cut-off; inactive means mostly below about 27%
Target sequence (Q96LD8 whole entry, looked up): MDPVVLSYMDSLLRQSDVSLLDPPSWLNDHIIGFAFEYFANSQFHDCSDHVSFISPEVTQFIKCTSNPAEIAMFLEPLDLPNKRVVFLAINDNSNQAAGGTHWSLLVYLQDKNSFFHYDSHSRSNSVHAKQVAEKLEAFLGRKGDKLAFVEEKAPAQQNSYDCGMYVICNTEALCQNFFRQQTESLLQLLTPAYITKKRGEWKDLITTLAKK
HSP90 inh: HSP90 refolding inhibition in rabbit reticulocyte lysate; hit rate 0.91% among 290,000; inhibition, % at 5.6 µM; luciferase refolding luminescence, 3 h; AID 1789;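 active means inhibition above the screen-wide mean plus 3 SD, computed separately per campaign, cut at about 16% in these data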;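 further: inhibitors lower the luminescence because luciferase stays unfolded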
SENP6 inh: inhibitors of human SENP6 protease. inhibition, % at 10 µM. Recombinant SENP6 catalytic domain, aminoluciferin luminescence. AID 2599. hit rate 1.8% among 330,000. Q9GZR1;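 active means inhibition above about 50% at the single tested dose, limit read from the data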
SENP7 inh: blocks the human protease SENP7; Q9BQF6; recombinant SENP7, Z-RLRGG-aminoluciferin luminescence, 40 min; inhibition, % at 5 µM; hit rate 1.5% among 330,000; AID 434973;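 active means inhibition above about 50% at the single test dose, limit read from the data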
SENP1 FRET inh: SENP1 (human) catalytic domain inhibition; recombinant SENP1 catalytic domain, CyPet-SUMO1-YPet FRET cleavage; AID 624204; inhibition, % at 10 µM; Q9P0U3; hit rate 0.21% among 360,000;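 active means inhibition at least 30% at 10 µM, raw YFP signal under a set limit, fluorescence ratio 0.5 to 1.5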
Target sequence (Q9P0U3 419-644 limits assumed): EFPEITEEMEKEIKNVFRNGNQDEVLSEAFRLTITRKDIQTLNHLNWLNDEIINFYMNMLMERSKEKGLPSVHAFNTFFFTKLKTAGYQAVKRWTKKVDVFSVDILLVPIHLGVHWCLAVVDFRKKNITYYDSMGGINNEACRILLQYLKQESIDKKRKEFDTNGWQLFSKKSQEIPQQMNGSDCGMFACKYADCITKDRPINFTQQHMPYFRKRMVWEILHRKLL
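Compound: 10 µM single point, 0.5% DMSO; Test system: hSENP1 catalytic domain, recombinant; Timing: 50 min reaction at room temperature; Technique: FRET, CFP and YFP emission; Control set: no-enzyme wells low, DMSO-plus-enzyme wells high control.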
SENP8 block-2: inhibitors of human SENP8 protease. purified SENP8, Z-RLRGG-aminoluciferin cleavage, luminescence. inhibition, % at 10 µM. hit rate 1.2% among 330,000. AID 2540; in the data active means inhibition above about 50%
SENP8 inh conf: SENP8 (human) inhibition, single concentration confirmation | shares compounds with SENP8 block-1 | purified SENP8, Nedd8-AMC/pro-Nedd8 cleavage fluorescence, 30 min | inhibition, % at 25 µM | hit rate 15% among 1,400 | AID 624319; in the data active means inhibition mostly above about 39%, no sharp cut-off; inactive means mostly below about 34%
A number is an active result; n = inactive; x = no result shown. This is a sample that favours compounds with a hit; in the whole collection about 2.9% have one here.

SMILES	SENP8 block-1	HSP90 inh	SENP6 inh	SENP7 inh	SENP1 FRET inh	SENP8 block-2	SENP8 inh conf
CCOC(=O)/C(=N/Nc1ccccc1)N1CCCc2ccccc21	43.1	n	n	n	n	n	n
CCOc1ccc(NC(=S)N(CCOC)C2CCN(C(C)C)CC2)cc1	n	n	n	n	n	n	x
Cc1ccc(C(=O)OCC(=O)NNC(=O)c2cccs2)c(O)c1	n	x	n	n	n	n	x
COc1cccc(NC(=O)N2CCCCCC2)c1	n	n	n	n	n	n	x
Cc1[nH]nc(C(=O)NN=Cc2ccccc2Cl)c1N=NN(C)C	n	x	x	x	n	x	x
Cc1ccc(NC(=O)CSCc2c(C)noc2C)cc1C	40.2	n	n	n	n	n	n
CC1(NC(=O)Cc2c(F)cccc2Cl)CCS(=O)(=O)C1 (stereo not given)	n	x	n	n	n	n	x
CC(C)C[C@H](NC(=O)N1CCn2c1nc1ccccc12)C(=O)N[C@H](Cc1ccccc1)C(=O)O	n	n	n	n	n	n	x
Cc1ccc(NC(=O)CN2CCc3cc4c(cc3C2)OCCCO4)cc1	43	n	n	n	n	n	n
COc1ccc2ccccc2c1C1CC(=O)N2CN(C3CCCCC3)CSC2=C1C#N (stereo not given)	75	n	n	n	n	n	n
Cc1noc(C)c1COC(=O)CCCc1c[nH]c2ccccc12	n	n	n	n	n	n	x
COc1ccc(NC(=O)NNc2cc(N3CCOCC3)nc(N3CCOCC3)n2)cc1	44.1	n	n	n	n	n	n
Cc1cccc(N2C(=O)/C(=C\c3ccc(C(=O)O)cc3)c3ccccc3C2=O)c1	43	n	n	n	n	n	n
Cc1ccccc1N1C(=O)CC(N(O)c2ccccc2)C1=O (stereo not given)	n	n	n	n	n	n	x
COc1nc(/C=C/N(C)C)c([N+](=O)[O-])c(OC)n1	43	n	n	n	n	n	n
CCC(=O)Nc1cccc(-c2ccc(N3CCN(C)CC3)nn2)c1	n	n	n	n	n	n	x
COCCN1CCN(C(=O)c2ccc3oc(CCc4ccccc4)nc3c2)CC1	n	n	n	n	n	n	x
Cc1ccc(C)c(Oc2cc(NN3CCCCC3)c([N+](=O)[O-])cc2[N+](=O)[O-])c1	42.1	n	n	n	n	n	n
Cc1nnc(Sc2cc(NCCCO)c([N+](=O)[O-])c3nonc23)s1	75	n	x	x	n	x	n
CCN(C(=O)COC(=O)c1cnc(C)cn1)C1CCCCC1	40	n	n	n	n	n	n
CCOC(=O)C1=C(C(F)(F)F)Nc2ncnn2C1c1ccc(OC)cc1OC (stereo not given)	n	n	n	n	n	n	x
CCC(C)NS(=O)(=O)c1ccc(NC(=O)c2cccs2)cc1 (stereo not given)	n	n	n	n	n	n	x
CC(C)NC(=O)c1ccc(CN2CCc3ccccc3C2)cc1	44.0	n	n	n	n	n	n
O=C(O)c1cccc(N2C(=O)c3ccc4c5c(ccc(c35)C2=O)C(=O)N(c2cccc(C(=O)O)c2)C4=O)c1	50	n	n	n	n	n	50
COC/C=C/C1=CC2=CC(=O)C(C)(OC(=O)c3cnc4ccccc4n3)C(=O)C2=CN1CCCOC(C)C (stereo not given)	43.9	x	n	n	n	n	n
SMILES	SENP8 block-1	HSP90 inh	SENP6 inh	SENP7 inh	SENP1 FRET inh	SENP8 block-2	SENP8 inh conf
COC(=O)C1=CCCCC(O)=C1C(=O)OC	n	x	x	x	n	x	x
CCOC(=O)CC1c2nc3ccccc3cc2CN1C(=O)OCC (stereo not given)	n	x	x	x	n	x	x
O=C(O)c1cccc(C(=O)O)c1	45	n	n	n	n	n	n
CCCn1cc(SCC(=O)NCc2ccco2)c2ccccc21	n	n	n	n	n	n	x
COc1ccc(N=Cc2ccccc2O)cc1	n	x	x	x	n	x	x
O=c1ccc(NS(=O)(=O)c2ccccc2Cl)cn1Cc1ccc(Cl)c(Cl)c1	39.0	n	n	n	n	n	n
Cc1[nH]nc(N2CCCCC2)c1[N+](=O)[O-]	44	n	n	n	n	n	n
Cc1ccc(C(=O)O/N=C\c2ccc(N3CCCCC3)c([N+](=O)[O-])c2)cc1	48	n	n	n	n	n	n
CCOC(=O)c1ccc(NC(=O)NC2=NCCS2)cc1	n	x	x	x	n	x	x
